Experimental data published in ChEMBL document CHEMBL3244294, “Dehydrative metabolites of 1-(3-chlorophenyl)-1methyl-2-phenyl-2-(2-pyridine)ethanol as potential hypocholesteremic agents” (J Med Chem, 1978).

Legend:
Rattus norvegicus [1] = assay: Hypocholesteremic activity in Sprague-Dawley rat assessed as reduction in serum cholesterol level at 25 mg/kg for 7 days relative to control; format: functional; set-up: scale not given: the % may be the effect or the level left
Summary of the method: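 Male rats (200 g) were dosed at 25 mg/kg for 7 days, with dosing starting at 1 p.m. Sera were taken 24 h after the final dose, and serum cholesterol was determined by the method of Block et al. Results are reported as mean ± standard deviation and compared with controls by two-tailed Student's t test.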

Rattus norvegicus [2] = assay: Estrogenicity in Sprague-Dawley rat assessed as uterus weight measured per gram of body weight at 25 mg/kg, po for 7 days in presence of 17-beta estradiol (reference value: 0.01 +/- 0.02 mg); format: ADME, organism-based; set-up: dose 25 mg/kg, route oral; conditions: in vivo, 168 h
Summary of the method: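 From 7 days later they were dosed orally by intubation with aqueous suspensions (25 mg/kg) for 7 consecutive days. On day 8 uteri were blotted free of fluid and weighed, expressed as mg/g body weight ×100. A standard curve came from sc 17β-estradiol in peanut oil, giving µg estradiol equivalent to 25 mg compound.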

Serum [3] = assay: Drug recovery in hydrolyzed fraction of Sprague-Dawley rat serum treated with 1-(3-Chlorophenyl)-1-methyl-2-phenyl-2-(2-pyridine)ethanol at 25 mg/kg, ip after 72 hrs by RP-HPLC analysis; format: ADME, organism-based; set-up: dose 25 mg/kg, route intraperitoneal; conditions: in vivo
Summary of the method: (§1)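 ³H-labelled parent was given at 25 mg/kg ip in aqueous 0.26% Tween 80, and serum was collected by cardiac puncture at 72 h. Part of the serum was hydrolysed for 48 h with aryl sulfatase and glucuronidase, then deproteinized with methanol. The residue was run on C-18 reverse-phase HPLC. Values are percent of total recovered HPLC radioactivity.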

[4] = Drug recovery in sephadex G-10 chromatographic fraction of Sprague-Dawley rat urine treated with 1-(3-Chlorophenyl)-1-methyl-2-phenyl-2-(2-pyridine)ethanol at 25 mg/kg, ip by RP-HPLC analysis; format: ADME, organism-based; set-up: dose 25 mg/kg, route intraperitoneal; conditions: in vivo
Summary of the method: (§2)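 One rat was dosed ip at 25 mg/kg with ³H-labelled parent in aqueous 0.26% Tween 80, and urine was collected over 72 h. Urine was either pentane-extracted or fractionated on Sephadex G-10; fraction III was the radioactive eluate free of appreciable urine constituents. Fractions were analysed by C-18 reverse-phase HPLC as percent of total recovered radioactivity.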

Serum [5] = assay: Drug recovery in Sprague-Dawley rat serum treated with 1-(3-Chlorophenyl)-1-methyl-2-phenyl-2-(2-pyridine)ethanol at 25 mg/kg, ip after 2 hrs by RP-HPLC analysis; format: ADME, organism-based; set-up: dose 25 mg/kg, route intraperitoneal; conditions: in vivo
Summary of the method: (§3)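 Rats received 25 mg/kg ³H-labelled parent (tritium in 2-phenyl ring) by ip injection as an aqueous 0.26% Tween 80 suspension. Serum was taken by cardiac puncture at 2, 10 or 72 h (three rats), separated at 1700g for 30 min and deproteinized with methanol. The residue was analysed by C-18 reverse-phase HPLC. Values are percent of total recovered HPLC radioactivity.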

Serum [6] = assay: Drug recovery in Sprague-Dawley rat serum treated with 1-(3-Chlorophenyl)-1-methyl-2-phenyl-2-(2-pyridine)ethanol at 25 mg/kg, ip after 72 hrs by RP-HPLC analysis; format: ADME, organism-based; set-up: dose 25 mg/kg, route intraperitoneal; conditions: in vivo; summary of the method: as §3
Serum [7] = assay: Drug recovery in Sprague-Dawley rat serum treated with 1-(3-Chlorophenyl)-1-methyl-2-phenyl-2-(2-pyridine)ethanol at 25 mg/kg, ip after 10 hrs by RP-HPLC analysis; format: ADME, organism-based; set-up: dose 25 mg/kg, route intraperitoneal; conditions: in vivo; summary of the method: as §3
[8] = Drug recovery in sephadex G-10 chromatographic fraction of Sprague-Dawley rat urine at 25 mg/kg, ip by RP-HPLC analysis; format: ADME, organism-based; set-up: dose 25 mg/kg, route intraperitoneal; conditions: read-out: Drug recovery; summary of the method: as §2
Serum [9] = assay: Drug recovery in Sprague-Dawley rat serum at 25 mg/kg, ip after 2 hrs by RP-HPLC analysis; format: ADME, organism-based; set-up: dose 25 mg/kg, route intraperitoneal; conditions: in vivo; summary of the method: as §3
Serum [10] = assay: Drug recovery in Sprague-Dawley rat serum at 25 mg/kg, ip after 10 hrs by RP-HPLC analysis; format: ADME, organism-based; set-up: dose 25 mg/kg, route intraperitoneal; conditions: in vivo; summary of the method: as §3
[11] = Drug recovery in pentane extract of Sprague-Dawley rat urine at 25 mg/kg, ip by RP-HPLC analysis; format: ADME, organism-based; set-up: dose 25 mg/kg, route intraperitoneal; conditions: read-out: Drug recovery; summary of the method: as §2
Serum [12] = assay: Drug recovery in hydrolyzed fraction of Sprague-Dawley rat serum at 25 mg/kg, ip after 72 hrs by RP-HPLC analysis; format: ADME, organism-based; set-up: dose 25 mg/kg, route intraperitoneal; conditions: in vivo; summary of the method: as §1
Serum [13] = assay: Drug recovery in Sprague-Dawley rat serum at 25 mg/kg, ip after 72 hrs by RP-HPLC analysis; format: ADME, organism-based; set-up: dose 25 mg/kg, route intraperitoneal; conditions: in vivo; summary of the method: as §3
Serum [14] = assay: Drug recovery in pentane extract of Sprague-Dawley rat serum treated with 1-(3-Chlorophenyl)-1-methyl-2-phenyl-2-(2-pyridine)ethanol at 25 mg/kg, ip by RP-HPLC analysis; format: ADME, organism-based; set-up: dose 25 mg/kg, route intraperitoneal; conditions: in vivo

SMILES	Activity (Rattus norvegicus [2])	Drug recovery (Serum [3])	Drug recovery [4]	Drug recovery (Serum [6])	Drug recovery (Serum [7])	Activity (Rattus norvegicus [1])	also measured
C=C(c1cccc(Cl)c1)C(c1ccc(O)cc1)c1ccccn1 (stereo not given)						4%	
c1ccc(Cc2ccccn2)cc1		1.2%	0.2%	2.2%	2.4%		Drug recovery (Serum [5]): 4.7%
C/C(=C(/c1ccccc1)c1ccccn1)c1cccc(Cl)c1	0.22 µg					36.1%	Drug recovery (Serum [14]): 0.1%
C=C(c1cccc(Cl)c1)C(c1ccccc1)c1ccccn1 (stereo not given)						10.1%	

Further lines, with some results ahead:

Activity (Rattus norvegicus [2])	Drug recovery (Serum [3])	Drug recovery [4]	Drug recovery (Serum [6])	Drug recovery (Serum [7])	SMILES	Activity (Rattus norvegicus [1])	also measured
0.92 µg					CC(O)(c1cccc(Cl)c1)C(c1ccc(O)cc1)c1ccccn1 (stereo not given)	43.5%	
0.49 µg					CC(O)(c1cccc(Cl)c1)C(c1ccccc1)c1ccccn1 (stereo not given)	49.5%	dose excreted [8]: < 0.1%; Drug recovery (Serum [9]): 22%; Drug recovery (Serum [10]): 0.9%; dose excreted [11]: 1.6%; Drug recovery (Serum [12]): 1.2%; Drug recovery (Serum [13]): 1.2%
0.03 µg	0.4%	3.3%	1.1%	0.9%	C/C(=C(/c1ccc(O)cc1)c1ccccn1)c1cccc(Cl)c1	38.1%	
0.02 µg	0.3%	0.4%	0.2%	0.3%	C/C(=C(\c1ccc(O)cc1)c1ccccn1)c1cccc(Cl)c1	30.5%	
0.92 µg					C/C(=C(\c1ccccc1)c1ccccn1)c1cccc(Cl)c1	62.8%	Drug recovery (Serum [14]): 0.1%
